Laboratory results reported in ChEMBL document CHEMBL3392956, “Evaluation of synthetic naphthalene derivatives as novel chemical chaperones that mimic 4-phenylbutyric acid” (Bioorg Med Chem Lett, 2015).
Active and inactive are the calls of the source. The rule behind the calls is not given here.

Key:
[1] = Chemical chaperone activity assessed as suppression of alpha-lactalbumin-bovine serum albumin aggregation at 0.3 mM by turbidity assay; assay type: physicochemical; settings: 300 µM
In short: (§1)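 Reduced alpha-lactalbumin (r-LA) was made by incubating LA with 5 mM dithiothreitol and 2.5 mM EDTA for 30 min at 25 °C. Aggregation was started at 37 °C by adding denatured bovine serum albumin, with DMSO vehicle or compound present. Turbidity was read as optical density at 488 nm and expressed relative to the matching controls. Values are means ± SE of four independent experiments.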

[2] = tested on: SH-SY5Y; assay: Protection against ER stress-induced human SH-SY5Y cell damage assessed as cell viability at 0.1 mM after 48 hrs by crystal violet assay; assay type: functional, cell-based
In short: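 Human neuroblastoma SH-SY5Y cells stably expressing Pael-R–FLAG were incubated with or without compound at 0.1, 0.5 or 1.0 mM for 48 h. Viability was determined by crystal violet assay. Values are means ± SE of three independent experiments.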

[3] = Chemical chaperone activity assessed as suppression of alpha-lactalbumin-bovine serum albumin aggregation at 3 mM by turbidity assay; assay type: physicochemical; settings: 3000 µM; in short: as §1

Compound	Activity [1]	Activity [2]	Activity [3]
COc1ccc2ccccc2c1CCCCC(=O)O	Active	Active	–
COc1ccc2ccccc2c1CCC(=O)O	Active	Active	–
COc1ccc(CCCCC(=O)O)c2ccccc12	Active	Active	–
COc1ccc2cc(CCCCC(=O)O)ccc2c1	Active	Active	–
COc1ccc2cc(CCC(=O)O)ccc2c1	Active	Active	–
COc1ccc(CCC(=O)O)c2ccccc12	Active	Active	–
O=C(O)CCCc1ccccc1	–	Active	Active
COc1ccc2ccccc2c1CC/C=C/C(=O)O	Active	Active	–
COc1ccc2cc(CC/C=C/C(=O)O)ccc2c1	Active	Active	–
COc1ccc2cc(/C=C/C(=O)O)ccc2c1	Active	Active	–
COc1ccc(/C=C/C(=O)O)c2ccccc12	Active	Active	–
COc1ccc2ccccc2c1/C=C/C(=O)O	Active	Active	–
